Converted amounts (≈) assume the structure as drawn. Blank lines part the entries; values can stand above or below the compound they belong to. The source made the active and inactive calls. The calls are words filed in the database; no cut-off is given here.
Legend:
[1] = target: DNA gyrase (Escherichia coli, UniProt P0AES4+P0AES6); experiment: Inhibition of Escherichia coli DNA gyrase supercoiling; format: protein-complex assay
Procedure, shortened: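 E. coli gyrase supercoiling measured in a high-throughput plate assay from a commercial kit. Seven inhibitor concentrations; IC50 fitted from the curve, mean of three independent experiments.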

[2] = test system: Enterococcus faecalis; experiment: Antibacterial activity against Enterococcus faecalis ATCC 29212 assessed as bacterial growth inhibition incubated for 18 hrs by microplate reader based analysis; format: functional
[3] = test system: Staphylococcus aureus; experiment: Antibacterial activity against Staphylococcus aureus ATCC 29213 assessed as bacterial growth inhibition incubated for 18 hrs by microplate reader based analysis; format: functional
[4] = test system: Staphylococcus aureus; experiment: Antibacterial activity against Methicillin-resistant Staphylococcus aureus ATCC 43300 assessed as bacterial growth inhibition incubated for 18 hrs by microplate reader based analysis; format: functional
Procedure, shortened: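 Cation-adjusted Mueller Hinton broth II; strains grown overnight on agar then broth at 37 °C. Two-fold 12-step serial dilutions from DMSO stocks (final DMSO at most 0.64%), 5 × 10^4 cells per well, three parallel replicates, 37 °C with 150 rpm shaking for 18 h.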

[5] = test system: Staphylococcus aureus; experiment: Antibacterial activity against Vancomycin-intermediate Staphylococcus aureus ATCC 700699 assessed as bacterial growth inhibition incubated for 18 hrs by microplate reader based analysis; format: functional
[6] = test system: Enterococcus faecium; experiment: Antibacterial activity against Enterococcus faecium ATCC 700221 assessed as bacterial growth inhibition incubated for 18 hrs by microplate reader based analysis; format: functional
[7] = Plasma protein binding in CD-1 mouse assessed as unbound fraction at 5 uM incubated for 4 hrs by equilibrium dialysis method; format: ADME, cell-free
Procedure, shortened: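 Equilibrium dialysis in pooled male CD-1 mouse plasma. Compound at 5 μM (0.5% DMSO), two replicates, 4 h at 37 °C, sampled at 0 min and 4 h. Buffer and plasma aliquots were matrix-matched, quenched with acetonitrile/methanol (2:1) containing internal standard, and analysed by LC–MS/MS. Caffeine, verapamil and nicardipine served as binding controls.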

[8] = test system: Klebsiella pneumoniae; experiment: Antibacterial activity against Klebsiella pneumoniae ATCC 10031 assessed as bacterial growth inhibition incubated for 18 hrs by microplate reader based analysis; format: functional
[9] = test system: Enterobacter cloacae; experiment: Antibacterial activity against Enterobacter cloacae subsp. cloacae ATCC 13047 assessed as bacterial growth inhibition incubated for 18 hrs by microplate reader based analysis; format: functional
[10] = test system: Escherichia coli; experiment: Antibacterial activity against Escherichia coli ATCC 25922 assessed as bacterial growth inhibition incubated for 18 hrs by microplate reader based analysis; format: functional
[11] = test system: Acinetobacter baumannii; experiment: Antibacterial activity against Acinetobacter baumannii ATCC 17978 assessed as bacterial growth inhibition incubated for 18 hrs by microplate reader based analysis; format: functional
[12] = test system: Pseudomonas aeruginosa; experiment: Antibacterial activity against Pseudomonas aeruginosa ATCC 27853 assessed as bacterial growth inhibition incubated for 18 hrs by microplate reader based analysis; format: functional
[13] = Inhibition of Escherichia coli DNA topoisomerase 4 relaxation
[14] = Thermodynamic solubility of compound in 100 mM PBS buffer at pH 7.4 incubated for 48 hrs under shaking condition by LC-MS/MS analysis; format: physicochemical; settings: read-out: Therm_solubility
[15] = test system: Acinetobacter baumannii; experiment: Antibacterial activity against clinical isolate Acinetobacter baumannii assessed as bacterial growth inhibition at 32 ug/ml by CLSI based broth microdilution method relative to control; format: functional
[16] = test system: Acinetobacter baumannii; experiment: Antibacterial activity against clinical isolate Acinetobacter baumannii assessed as bacterial growth inhibition at 4 ug/ml by CLSI based broth microdilution method relative to control; format: functional, organism-based; settings: dose 4.0 µg/ml
Procedure, shortened: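 Hungarian clinical isolates and control strains were tested by the same CLSI broth microdilution procedure (MHBII, OD600 read-out after 18 h at 37 °C), run in 384-well plates.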

[17] = test system: Acinetobacter baumannii; experiment: Antibacterial activity against multi-drug resistant Acinetobacter baumannii assessed as bacterial growth inhibition at 8 ug/ml by CLSI based broth microdilution method relative to control; format: functional; set-up: scale not given: the % may be the effect or the level left; settings: dose 8 µg/ml
Procedure, shortened: (§1)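 Panel of 100 A. baumannii strains of diverse geographic origin, 50 MDR and 50 non-MDR. Tested at a contract lab by broth microdilution following CLSI guidelines. Read-out is the percentage of strains inhibited at each concentration.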

[18] = test system: Acinetobacter baumannii; experiment: Antibacterial activity against multi-drug resistant Acinetobacter baumannii assessed as bacterial growth inhibition by CLSI based broth microdilution method; format: functional
[19] = test system: Acinetobacter baumannii; experiment: Antibacterial activity against non multi-drug resistant Acinetobacter baumannii assessed as bacterial growth inhibition at 8 ug/ml by CLSI based broth microdilution method relative to control; format: functional; set-up: scale not given: the % may be the effect or the level left; settings: dose 8 µg/ml; procedure, shortened: as §1
[20] = Inhibition of Acinetobacter baumannii topoisomerase 4 decatenation incubated for 30 mins in presence of ATP by ethidium bromide staining based analysis
[21] = target: Topoisomerase IV (Staphylococcus aureus, UniProt P0C1S7+P0C1U9); experiment: Inhibition of Staphylococcus aureus topoisomerase 4 decatenation incubated for 30 mins in presence of ATP by ethidium bromide staining based analysis; format: protein-complex assay
[22] = Inhibition of Pseudomonas aeruginosa topoisomerase 4 decatenation incubated for 30 mins in presence of ATP by ethidium bromide staining based analysis
[23] = test system: HepG2; experiment: Cytotoxicity against human HepG2 cells assessed as reduction in cell growth upto 100 uM incubated for 72 hrs by MTS assay; format: toxicity, cell-based; settings: hepg2, 72 h
[24] = target: Sodium channel protein type 5 subunit alpha (Homo sapiens, UniProt Q14524); experiment: Inhibition of Nav1.5 ion channel (unknown origin) expressed in CHO cells at 10 microM by patch-clamp method; format: cell-based
Chain of Sodium channel protein type 5 subunit alpha (Q14524 whole entry): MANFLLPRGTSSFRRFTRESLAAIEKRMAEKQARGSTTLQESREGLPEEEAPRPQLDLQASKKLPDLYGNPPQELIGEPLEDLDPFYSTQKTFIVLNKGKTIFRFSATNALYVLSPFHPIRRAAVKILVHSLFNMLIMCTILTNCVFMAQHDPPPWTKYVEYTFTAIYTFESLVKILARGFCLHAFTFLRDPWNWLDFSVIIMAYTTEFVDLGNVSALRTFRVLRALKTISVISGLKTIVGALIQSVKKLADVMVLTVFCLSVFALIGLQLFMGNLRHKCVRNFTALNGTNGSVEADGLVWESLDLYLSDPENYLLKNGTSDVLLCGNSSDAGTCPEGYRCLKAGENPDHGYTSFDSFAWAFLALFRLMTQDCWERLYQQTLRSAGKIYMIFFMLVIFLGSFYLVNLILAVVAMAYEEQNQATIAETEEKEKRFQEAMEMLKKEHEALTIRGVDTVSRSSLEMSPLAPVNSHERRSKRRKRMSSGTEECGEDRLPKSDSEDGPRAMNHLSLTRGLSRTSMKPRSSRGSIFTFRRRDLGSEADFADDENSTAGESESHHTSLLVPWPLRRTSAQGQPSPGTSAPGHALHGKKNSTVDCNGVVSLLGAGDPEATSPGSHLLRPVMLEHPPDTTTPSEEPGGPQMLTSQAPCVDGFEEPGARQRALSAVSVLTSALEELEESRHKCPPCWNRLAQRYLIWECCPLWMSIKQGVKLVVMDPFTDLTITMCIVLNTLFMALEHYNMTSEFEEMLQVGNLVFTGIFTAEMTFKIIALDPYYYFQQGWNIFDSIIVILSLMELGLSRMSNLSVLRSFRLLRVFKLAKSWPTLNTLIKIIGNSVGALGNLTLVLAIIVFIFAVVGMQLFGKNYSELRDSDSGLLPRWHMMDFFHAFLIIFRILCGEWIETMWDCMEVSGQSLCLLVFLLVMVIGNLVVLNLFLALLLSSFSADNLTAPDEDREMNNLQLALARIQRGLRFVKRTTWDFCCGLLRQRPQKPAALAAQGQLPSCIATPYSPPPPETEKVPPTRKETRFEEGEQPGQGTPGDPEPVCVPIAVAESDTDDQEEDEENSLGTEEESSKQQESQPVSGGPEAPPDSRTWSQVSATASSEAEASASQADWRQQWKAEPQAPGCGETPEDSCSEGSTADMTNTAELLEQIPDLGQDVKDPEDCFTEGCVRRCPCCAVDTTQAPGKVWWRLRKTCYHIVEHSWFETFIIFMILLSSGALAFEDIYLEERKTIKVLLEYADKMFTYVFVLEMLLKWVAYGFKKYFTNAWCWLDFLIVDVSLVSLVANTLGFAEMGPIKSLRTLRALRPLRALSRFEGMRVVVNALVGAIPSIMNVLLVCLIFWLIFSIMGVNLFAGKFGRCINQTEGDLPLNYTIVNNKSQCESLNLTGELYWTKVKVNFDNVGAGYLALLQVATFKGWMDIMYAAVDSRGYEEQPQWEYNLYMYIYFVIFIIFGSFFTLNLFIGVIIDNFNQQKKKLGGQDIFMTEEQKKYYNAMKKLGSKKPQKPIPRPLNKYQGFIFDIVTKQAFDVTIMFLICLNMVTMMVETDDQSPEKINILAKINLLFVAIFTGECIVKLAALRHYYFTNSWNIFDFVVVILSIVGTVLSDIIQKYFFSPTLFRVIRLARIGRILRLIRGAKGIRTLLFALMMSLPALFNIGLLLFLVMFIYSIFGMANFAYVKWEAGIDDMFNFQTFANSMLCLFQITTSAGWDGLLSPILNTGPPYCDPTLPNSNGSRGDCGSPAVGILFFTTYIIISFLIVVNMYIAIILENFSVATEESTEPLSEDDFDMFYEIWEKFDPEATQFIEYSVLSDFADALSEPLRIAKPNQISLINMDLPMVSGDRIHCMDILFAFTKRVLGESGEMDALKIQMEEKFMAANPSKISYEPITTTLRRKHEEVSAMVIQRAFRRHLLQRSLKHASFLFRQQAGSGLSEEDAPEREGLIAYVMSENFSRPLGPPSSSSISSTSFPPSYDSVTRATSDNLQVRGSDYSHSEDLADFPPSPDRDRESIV

[25] = target: T1, Voltage-gated inwardly rectifying potassium channel KCNH2 (Homo sapiens, UniProt Q12809); experiment: Inhibition of hERG channel expressed in HEK293 cells at -40 mV holding potential by whole-cell voltage clamp method; format: toxicity, cell-based
T1 sequence (Q12809 whole entry): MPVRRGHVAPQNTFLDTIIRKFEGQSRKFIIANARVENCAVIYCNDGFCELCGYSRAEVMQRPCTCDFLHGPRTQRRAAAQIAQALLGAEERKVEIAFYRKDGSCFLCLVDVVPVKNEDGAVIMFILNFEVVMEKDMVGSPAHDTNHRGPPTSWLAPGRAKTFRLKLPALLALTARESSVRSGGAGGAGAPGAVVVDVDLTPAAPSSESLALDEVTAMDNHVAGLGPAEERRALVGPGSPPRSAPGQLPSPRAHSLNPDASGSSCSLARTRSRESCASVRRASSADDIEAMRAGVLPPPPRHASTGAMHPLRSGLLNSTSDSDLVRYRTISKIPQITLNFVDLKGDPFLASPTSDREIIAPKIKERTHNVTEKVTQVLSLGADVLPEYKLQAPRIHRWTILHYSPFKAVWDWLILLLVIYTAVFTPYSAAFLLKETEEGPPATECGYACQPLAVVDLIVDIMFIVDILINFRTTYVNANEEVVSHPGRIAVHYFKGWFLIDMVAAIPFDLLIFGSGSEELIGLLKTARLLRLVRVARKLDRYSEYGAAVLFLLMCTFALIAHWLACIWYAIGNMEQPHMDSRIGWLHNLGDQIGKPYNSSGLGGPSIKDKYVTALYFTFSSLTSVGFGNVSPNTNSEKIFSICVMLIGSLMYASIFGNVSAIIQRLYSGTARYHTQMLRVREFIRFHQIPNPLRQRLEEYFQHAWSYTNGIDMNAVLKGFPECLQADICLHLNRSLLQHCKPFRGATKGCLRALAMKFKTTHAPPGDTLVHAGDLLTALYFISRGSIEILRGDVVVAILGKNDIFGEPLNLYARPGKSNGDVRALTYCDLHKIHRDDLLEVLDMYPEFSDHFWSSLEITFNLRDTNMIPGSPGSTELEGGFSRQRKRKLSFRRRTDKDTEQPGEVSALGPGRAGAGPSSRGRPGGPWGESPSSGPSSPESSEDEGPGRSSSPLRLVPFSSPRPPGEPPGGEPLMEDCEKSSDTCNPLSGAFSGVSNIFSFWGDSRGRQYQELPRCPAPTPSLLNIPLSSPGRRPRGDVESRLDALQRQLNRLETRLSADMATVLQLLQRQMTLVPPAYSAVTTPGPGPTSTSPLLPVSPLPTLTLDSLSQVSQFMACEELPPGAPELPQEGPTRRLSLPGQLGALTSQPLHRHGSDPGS

[26] = test system: MCF7; experiment: Cytotoxicity against human MCF7 cells assessed as reduction in cell growth upto 100 uM incubated for 72 hrs by MTS assay; format: toxicity, cell-based; settings: mcf7, 72 h
[27] = test system: MCF7; experiment: Cytotoxicity against human MCF7 cells assessed as reduction in cell growth upto 100 uM incubated for 72 hrs in absence of fetal bovine serum by MTS assay; format: toxicity, cell-based; settings: mcf7, 72 h
[28] = target: T1, Voltage-gated inwardly rectifying potassium channel KCNH2; experiment: Inhibition of hERG potassium ion channel expressed in CHO cells at 50 microM by patch-clamp method; format: toxicity, cell-based
[29] = Metabolic stability in human liver microsomes assessed as intrinsic clearance […] at 1 uM measured upto 60 mins by LC-MS/MS analysis; format: ADME, Microsome; settings: 1 h
Procedure, shortened: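 Pooled human liver microsomes at 0.5 mg/mL in 100 mM KPO4 pH 7.4, compound at 1 μM final. Started with 1 mM NADPH; sampled at 0, 5, 10, 20, 40 and 60 min. Quenched with cold acetonitrile plus internal standard; parent remaining measured by LC–MS/MS. Intrinsic clearance calculated by the Obach approach with literature scaling factors.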

[30] = test system: HepG2; experiment: Cytotoxicity against human HepG2 cells assessed as reduction in cell growth upto 100 uM incubated for 72 hrs in absence of fetal bovine serum by MTS assay; format: toxicity, cell-based; settings: hepg2, 72 h
[31] = Genotoxicity in CHO-K1 cells up to 50 uM incubated for 24 hrs in presence of rat liver S9 fraction by micronucleus test; format: toxicity, subcellular, Cricetulus griseus; settings: chinese hamster, s9, 24 h
[32] = Hemolytic activity in human RBC assessed as hemolysis at 100 uM incubated for 45 mins under shaking condition by spectrophotometer analysis; format: toxicity, cell-based; settings: erythrocyte
[33] = Genotoxicity in CHO-K1 cells upto 100 uM incubated for 24 hrs in absence of rat liver S9 fraction by micronucleus test; format: toxicity, cell-based, Cricetulus griseus; settings: chinese hamster, cho-k1, 24 h
[34] = test system: HepG2; experiment: Mitotoxicity in human HepG2 cells upto 1000 uM incubated for 24 hrs by glu/gal assay; format: toxicity, cell-based; settings: hepg2, 24 h

Compound: Cc1[nH]c(C(=O)Nc2nc3c(N4CCOC[C@@H]4C)cc(C(=O)O)cc3s2)c(Cl)c1Cl
IC50 [1]: 17 nM

Compound: Cc1[nH]c(C(=O)Nc2nc3c(N4CCOCC4)cc(C(=O)O)cc3s2)cc1Cl
Activity [2]: Active | Activity [3]: Active | Activity [4]: Active | Activity [5]: Active | Activity [6]: Active

fraction unbound at 4 h, 5 µM [7]: 0.011
Compound: Cc1[nH]c(C(=O)Nc2nc3c(N4CCOC[C@H]4C)cc(C(=O)O)cc3s2)c(Cl)c1Cl

IC50 [13]: 120 nM
Compound: Cc1[nH]c(C(=O)Nc2nc3c(N4CC[C@H](N(C)C)C4)cc(C(=O)O)cc3s2)c(Cl)c1Cl
Activity [8]: inactive | Activity [9]: inactive | Activity [10]: inactive | Activity [11]: inactive | Activity [12]: inactive

Compound: Cc1[nH]c(C(=O)Nc2nc3c(N4[C@@H]5CC[C@H]4COC5)cc(C(=O)O)cc3s2)c(Cl)c1Cl
solubility thermodynamic at 48 h [14]: 0.26 µM (≈ 0.125 µg/mL) | IC50 [13]: 140 nM

Compound: Cc1[nH]c(C(=O)Nc2nc3c(N4CCNCC4)cc(C(=O)O)cc3s2)c(Cl)c1Cl
Activity [8]: inactive | Activity [9]: inactive | Activity [10]: inactive | Activity [11]: inactive | Activity [12]: inactive

IC50 [13]: 120 nM
Compound: Cc1[nH]c(C(=O)Nc2nc3c(N4CCOC4=O)cc(C(=O)O)cc3s2)c(Cl)c1Cl

IC50 [13]: < 100 nM
Compound: Cc1[nH]c(C(=O)Nc2nc3c(N4CCCC4)cc(C(=O)O)cc3s2)c(Cl)c1Cl

Compound: C[C@H]1c2cccc(O)c2C(=O)C2=C(O)[C@]3(O)C(=O)C(C(N)=O)=C(O)[C@@H](N(C)C)[C@@H]3[C@@H](O)[C@@H]21 [DOXYCYCLINE]
inhibition at 32 µg/mL [15]: 100%

IC50 [13]: 120 nM
Compound: Cc1[nH]c(C(=O)Nc2nc3c(CN4CCOCC4)cc(C(=O)O)cc3s2)c(Cl)c1Cl
Activity [8]: inactive | Activity [9]: inactive | Activity [10]: inactive | Activity [11]: inactive | Activity [12]: inactive

Compound: Cc1[nH]c(C(=O)Nc2nc3c(N4CCC(O)CC4)cc(C(=O)O)cc3s2)c(Cl)c1Cl
Activity [9]: inactive | Activity [10]: inactive | Activity [11]: inactive | Activity [12]: inactive

IC50 [13]: < 100 nM
Compound: Cc1[nH]c(C(=O)Nc2nc3c(N4CC[C@H](N)C4)cc(C(=O)O)cc3s2)c(Cl)c1Cl
Activity [9]: inactive | Activity [10]: inactive | Activity [11]: inactive | Activity [12]: inactive

Compound: COLISTIN
inhibition [16]: Active

MIC [2]: < 0.0312 µg/mL | MIC [6]: < 0.0312 µg/mL
Compound: COCCCNc1cc(C(=O)O)cc2sc(NC(=O)c3[nH]c(C)c(Cl)c3Cl)nc12.N

Compound: CN(C)c1cc(NC(=O)CNC(C)(C)C)c(O)c2c1C[C@H]1C[C@H]3[C@H](N(C)C)C(O)=C(C(N)=O)C(=O)[C@@]3(O)C(O)=C1C2=O [TIGECYCLINE]
Activity [17]: 100% | MIC [18]: > 16 µg/mL | Activity [19]: 100%

IC50 [20]: 9460 nM | IC50 [21]: 13300 nM | IC50 [22]: 8360 nM
Compound: CO[C@@H]1[C@@H](OC(N)=O)[C@@H](O)[C@H](Oc2ccc3c(O)c(NC(=O)c4ccc(O)c(CC=C(C)C)c4)c(=O)oc3c2C)OC1(C)C [NOVOBIOCIN]

MIC [9]: 16 µg/mL (≈ 33.2 µM)
Compound: Cc1[nH]c(C(=O)Nc2nc3c(N4C[C@H]5CC[C@@H](C4)O5)cc(C(=O)O)cc3s2)c(Cl)c1Cl

IC50 [13]: < 100 nM
Compound: Cc1[nH]c(C(=O)Nc2nc3c(N4CCC(=S)CC4)cc(C(=O)O)cc3s2)c(Cl)c1Cl

Compound: Cc1[nH]c(C(=O)Nc2nc3c(N4CCOCC4)cc(C(=O)O)cc3s2)c(Cl)c1Cl
Activity [23]: Non-Toxic | inhibition (INH) [24]: Not Active | inhibition (INH) [25]: Not Active | Activity [26]: Non-Toxic | Activity [27]: Non-Toxic | inhibition (INH) [28]: Not Active | CLint [29]: 13 µL/min | Activity [30]: Non-Toxic | Activity [31]: Non-Toxic | Activity [32]: Non-Toxic | Activity [33]: Non-Toxic | Activity [34]: Non-Toxic

— ChEMBL document CHEMBL5247650, “New Dual Inhibitors of Bacterial Topoisomerases with Broad-Spectrum Antibacterial Activity and In Vivo Efficacy against Vancomycin-Intermediate Staphylococcus aureus” (J Med Chem, 2023)
